Assay results reported in ChEMBL document CHEMBL1153616, “Synthesis and antiviral activity of new pyrazole and thiazole derivatives” (Eur J Med Chem, 2009).

Assays:
Human respirovirus 3 = experiment: Antiviral activity against Parainfluenza virus type 3 infected in african green monkey Vero cells assessed as inhibition of virus-induced cytopathicity after 3 days; assay type: functional, organism-based; conditions: Human respirovirus 3, Vero, 72 h
Procedure, shortened: (§1)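 Confluent cell monolayers infected with 100 CCID50 virus; after 2 h adsorption at 37 °C, virus removed and serial compound dilutions added (DMSO stocks 10 mg/ml). Incubated 37 °C for 3 days until complete CPE in untreated virus control. EC50 = concentration protecting 50% of infected cells from viral cytopathogenicity; ">" marks highest concentration tested.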

Vaccinia virus = experiment: Antiviral activity against Vaccinia virus infected in human HEL cells assessed as inhibition of virus-induced cytopathicity after 3 days; assay type: functional, organism-based; conditions: Orthopoxvirus vaccinia, 72 h
[1] = Cytotoxicity against human HeLa cells assessed as minimum cytotoxic concentration required to cause microscopically detectable alteration in normal cell morphology; assay type: cell-based
Procedure, shortened: (§2)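 Run in parallel with antiviral assays on uninfected cell cultures; test compounds from 10 mg/ml DMSO stocks in serial dilution. Value is minimum cytotoxic concentration (MCC) producing microscopically detectable alteration of normal cell morphology.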

[2] = test system: Vesicular stomatitis virus; experiment: Antiviral activity against Vesicular stomatitis virus infected in human HeLa cells assessed as inhibition of virus-induced cytopathicity after 3 days; assay type: functional, organism-based; conditions: 72 h
Human alphaherpesvirus 1 [3] = experiment: Antiviral activity against HSV1 KOS infected in human HEL cells assessed as inhibition of virus-induced cytopathicity after 3 days; assay type: functional, organism-based; conditions: Human alphaherpesvirus 1, KOS, 72 h
[4] = test system: Mammalian orthoreovirus 1; experiment: Antiviral activity against Reovirus 1 infected in african green monkey Vero cells assessed as inhibition of virus-induced cytopathicity after 3 days; assay type: functional, organism-based; conditions: Mammalian orthoreovirus 1, Vero, 72 h; procedure, shortened: as §1
Punta Toro virus = experiment: Antiviral activity against Punta Toro virus infected in african green monkey Vero cells assessed as inhibition of virus-induced cytopathicity after 3 days; assay type: functional, organism-based; conditions: 72 h
Procedure, shortened: (§3)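 Confluent cell monolayers infected with 100 CCID50 virus; after 2 h adsorption at 37 °C, virus removed and serial compound dilutions added (DMSO stocks 10 mg/ml). Incubated 37 °C for 3 days until complete CPE in untreated virus control.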

[5] = Selectivity index, ratio of MCC for human HeLa cells to EC50 for Coxsackievirus B4; assay type: toxicity, cell-based; conditions: read-out: Selectivity Index
Procedure, shortened: (§4)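 The ratio was MCC/EC50. MCC was the minimum concentration causing microscopically visible change in normal morphology of uninfected HEL, HeLa or Vero cells, scored in parallel with the antiviral test. EC50 came from the CPE assay: 100 CCID50 infection, 2 h adsorption at 37 °C, serial compound dilutions, and 3 days at 37 °C. It was the concentration protecting 50% of cells from virus-induced CPE.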

[6] = Cytotoxicity against african green monkey Vero cells assessed as minimum cytotoxic concentration required to cause microscopically detectable alteration in normal cell morphology; assay type: cell-based; conditions: chlorocebus sabaeus; procedure, shortened: as §2
Sindbis virus = experiment: Antiviral activity against Sindbis virus infected in african green monkey Vero cells assessed as inhibition of virus-induced cytopathicity after 3 days postinfection; assay type: functional, organism-based; conditions: 72 h; procedure, shortened: as §1
[7] = test system: Respiratory syncytial virus; experiment: Antiviral activity against RSV infected in human HeLa cells assessed as inhibition of virus-induced cytopathicity after 3 days; assay type: functional, organism-based; conditions: 72 h; procedure, shortened: as §1
Human alphaherpesvirus 1 [8] = experiment: Antiviral activity against thymidine kinase-deficient ACV-resistant HSV1 KOS infected in human HEL cells assessed as inhibition of virus-induced cytopathicity after 3 days; assay type: functional, organism-based; conditions: Human alphaherpesvirus 1, KOS, 72 h
Human alphaherpesvirus 2 = experiment: Antiviral activity against HSV2 G infected in human HEL cells assessed as inhibition of virus-induced cytopathicity after 3 days; assay type: functional, organism-based; conditions: Human alphaherpesvirus 2, strain G, 72 h; procedure, shortened: as §1
Coxsackievirus B4 [9] = experiment: Antiviral activity against Coxsackievirus B4 infected in african green monkey Vero cells assessed as inhibition of virus-induced cytopathicity after 3 days; assay type: functional, organism-based; conditions: Enterovirus B, 72 h; procedure, shortened: as §1
[10] = Cytotoxicity against HEL cells assessed as minimum cytotoxic concentration required to cause microscopically detectable alteration in normal cell morphology; assay type: cell-based; conditions: human; procedure, shortened: as §2
Coxsackievirus B4 [11] = experiment: Antiviral activity against Coxsackievirus B4 infected in human HeLa cells assessed as inhibition of virus-induced cytopathicity after 3 days; assay type: functional, organism-based; conditions: Enterovirus B, 72 h; procedure, shortened: as §3
[12] = test system: Vesicular stomatitis virus; experiment: Antiviral activity against Vesicular stomatitis virus infected in human HEL cells assessed as inhibition of virus-induced cytopathicity after 3 days; assay type: functional, organism-based; conditions: 72 h
[13] = Selectivity index, ratio of MCC for human HEL cells to EC50 for sVesicular stomatitis virus; assay type: toxicity, cell-based; conditions: read-out: Selectivity Index; procedure, shortened: as §4

Row | Compound | EC50 (Human respirovirus 3) | EC50 (Vaccinia virus) | MCC [1] | EC50 [2] | EC50 (Human alphaherpesvirus 1 [3]) | EC50 [4] | EC50 (Punta Toro virus) | selectivity ratio [5] | MCC [6] | EC50 (Sindbis virus) | EC50 [7] | EC50 (Human alphaherpesvirus 1 [8]) | EC50 (Human alphaherpesvirus 2) | EC50 (Coxsackievirus B4 [9]) | MCC [10] | EC50 (Coxsackievirus B4 [11]) | EC50 [12] | selectivity ratio [13]
1 | Cc1ccc(C2=NN(C(N)=S)C(c3ccc(OCc4ccccc4)cc3)C2)cc1 (configuration not stated) | > 20 µg/mL | > 20 µg/mL | 4 µg/mL | > 0.8 µg/mL | > 20 µg/mL | > 20 µg/mL | > 20 µg/mL | 5 | 100 µg/mL | > 20 µg/mL | > 0.8 µg/mL | > 20 µg/mL | > 20 µg/mL | > 20 µg/mL | 100 µg/mL | > 0.8 µg/mL | > 20 µg/mL | 
2 | Cc1ccc(C2=NN(C3=NC(=O)CS3)C(c3ccc(OCc4ccccc4)cc3)C2)cc1 (configuration not stated) | > 20 µg/mL | > 4 µg/mL | 100 µg/mL | > 20 µg/mL | > 4 µg/mL | > 20 µg/mL | > 20 µg/mL |  | 100 µg/mL | > 20 µg/mL | > 20 µg/mL | > 4 µg/mL | > 4 µg/mL | > 20 µg/mL | 20 µg/mL | > 20 µg/mL | > 4 µg/mL | 5
3 | Clc1ccc(C2=NN(c3nc(-c4ccc(Cl)cc4)cs3)C(c3ccc(OCc4ccccc4)cc3)C2)cc1 (configuration not stated) | > 20 µg/mL | > 100 µg/mL | > 100 µg/mL | > 100 µg/mL | > 100 µg/mL | > 20 µg/mL | > 20 µg/mL |  | 100 µg/mL | > 20 µg/mL | > 100 µg/mL | > 100 µg/mL | > 100 µg/mL | > 20 µg/mL | > 100 µg/mL | > 100 µg/mL | > 100 µg/mL | 
4 | Cc1ccc(C2=NN(c3nc(-c4ccc(Cl)cc4)cs3)C(c3ccc(OCc4ccccc4)cc3)C2)cc1 (configuration not stated) | > 20 µg/mL | > 20 µg/mL | 100 µg/mL | > 20 µg/mL | > 20 µg/mL | > 20 µg/mL | > 20 µg/mL |  | 100 µg/mL | > 20 µg/mL | > 20 µg/mL | > 20 µg/mL | > 20 µg/mL | > 20 µg/mL | 100 µg/mL | > 20 µg/mL | > 20 µg/mL | 
5 | O=C1CSC(N2N=C(c3ccc(Br)cc3)CC2c2ccc(OCc3ccccc3)cc2)=N1 (configuration not stated) | > 20 µg/mL | > 20 µg/mL | > 100 µg/mL | > 100 µg/mL | > 20 µg/mL | > 20 µg/mL | > 20 µg/mL |  | 100 µg/mL | > 20 µg/mL | > 100 µg/mL | > 20 µg/mL | > 20 µg/mL | > 20 µg/mL | 100 µg/mL | > 100 µg/mL | > 20 µg/mL | 
6 | NC(=S)N1N=C(c2ccccc2)CC1c1ccc(OCc2ccccc2)cc1 (configuration not stated) | > 20 µg/mL | > 20 µg/mL | ≥ 20 µg/mL | > 20 µg/mL | > 20 µg/mL | > 20 µg/mL | > 20 µg/mL |  | 100 µg/mL | > 20 µg/mL | > 20 µg/mL | > 20 µg/mL | > 20 µg/mL | > 20 µg/mL | 100 µg/mL | > 20 µg/mL | > 20 µg/mL | 
7 | Clc1ccc(-c2csc(N3N=C(c4ccc(Br)cc4)CC3c3ccc(OCc4ccccc4)cc3)n2)cc1 (configuration not stated) | > 100 µg/mL | > 100 µg/mL | > 100 µg/mL | > 100 µg/mL | > 100 µg/mL | > 100 µg/mL | > 100 µg/mL |  | > 100 µg/mL | > 100 µg/mL | > 100 µg/mL | > 100 µg/mL | > 100 µg/mL | > 100 µg/mL | > 100 µg/mL | > 100 µg/mL | > 100 µg/mL | 
8 | CC(=O)N1N=C(c2ccc(Br)cc2)CC1c1ccc(OCc2ccccc2)cc1 (configuration not stated) | > 20 µg/mL | > 20 µg/mL | 100 µg/mL | > 20 µg/mL | > 20 µg/mL | > 20 µg/mL | > 20 µg/mL |  | 100 µg/mL | > 20 µg/mL | > 20 µg/mL | > 20 µg/mL | > 20 µg/mL | > 20 µg/mL | 100 µg/mL | > 20 µg/mL | > 20 µg/mL | 
9 | Cc1ccc(C2=NN(c3nc(-c4ccc(C)cc4)cs3)C(c3ccc(OCc4ccccc4)cc3)C2)cc1 (configuration not stated) | > 100 µg/mL | > 20 µg/mL | > 100 µg/mL | > 100 µg/mL | > 20 µg/mL | > 100 µg/mL | > 100 µg/mL |  | > 100 µg/mL | > 100 µg/mL | > 100 µg/mL | > 20 µg/mL | > 20 µg/mL | > 100 µg/mL | 100 µg/mL | > 100 µg/mL | > 20 µg/mL | 
10 | CC(=O)N1N=C(c2ccccc2)CC1c1ccc(OCc2ccccc2)cc1 (configuration not stated) | > 20 µg/mL | > 20 µg/mL | > 100 µg/mL | > 100 µg/mL | > 20 µg/mL | > 20 µg/mL | > 20 µg/mL |  | 100 µg/mL | > 20 µg/mL | > 100 µg/mL | > 20 µg/mL | > 20 µg/mL | > 20 µg/mL | 100 µg/mL | > 100 µg/mL | > 20 µg/mL | 
